This series in a line: Toxicity liver stage against HepG2, at 10uM. It counts as cell-based. Also on record: test concentration 10 uM, cell line HepG2-A16-CD81EGFP. The settings on record: human, HepG2-A16-CD81EGFP cells; read-out: INHIBITION
The method, boiled down:
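Uninfected HepG2-A16-CD81EGFP cells, 3 × 10^3 per well, 1536-well, plated on prespotted compound at 10 μM final, parasite-free screening media added to match infected plates; puromycin 10 μM positive, DMSO 0.5% negative; run in parallel with 48 h PbLuc assay at 37 °C, 5% CO2; viability by CellTiter-Glo luminescence, normalized to controls.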
As for `CC(C)CN1C[C@H](COCc2ccccc2)Oc2ncccc2C1=O`, the cytotoxicity at 10 µM is -57.4%. `CNC(=O)[C@@H]1[C@@H](c2ccccc2)CN2CCN(Cc3ccccn3)C[C@H]12`: the cytotoxicity at 10 µM was 8.76%. Next, `COC1CN(C(=O)NCC(N)=O)CCC(=O)N(C)c2ccccc21` (stereo not given): -3.84%; `O=C(CCN1C(=O)CC2(CCCC2)C1=O)NCCc1nccs1`: 2.86%; `O=S(=O)(NCC1(O)CCOCC1)c1ccccc1Br`: -5.93%. Next, `CCN(C)c1ncnc2c1CCN(C(=O)[C@H]1CCCO1)CC2`: 3.38%; `CC(C)c1nnc2n1CCN(C(C(N)=O)c1ccc(F)cc1)C2` (stereo not given): 1.54%. Next, `CC(C)(C)c1nc2cc(NC(=O)Cn3ccc(=O)[nH]c3=O)ccc2o1`: -7.07%.

Regarding `CCC(C)(C)NC(=O)COC(=O)c1cc(C)ccc1NC(=O)N(C)C`, the cytotoxicity at 10 µM stood at 1.12%. To `Cc1noc(C)c1CNC(C)c1ccc(S(=O)(=O)N(C)C)cc1` (stereo not given) belongs 2.47%; to `COc1cc2c(cc1OC)CCN(C(=O)Cn1nc(C)cc1C)CC2`, 2.63%.

In the case of `O=C(NCC1(C(=O)O)CCC1)c1nnn(-c2ccc(F)cc2)c1C1CC1`, the cytotoxicity at 10 µM is -14.8%. Turning to `COc1c(CNC2CCOc3c(F)cccc32)c(C)nn1C` (stereo not given), the cytotoxicity at 10 µM was 7.5%. Regarding `O=C(COc1cccc2c1CCC2=O)NCC(F)(F)F`, the cytotoxicity at 10 µM is -8.74%.

Regarding `CCn1cnnc1C1CCN(C(=O)c2cccc(-n3cccc3)c2)CC1`, the cytotoxicity at 10 µM worked out at 4.56%. With `Cc1cc(NCC(=O)N(C)C)c(C(N)=O)cc1F`, the cytotoxicity at 10 µM is -2.64%. To `CCOc1cccc(CCNC(=O)Cc2ccccc2O)n1` belongs -2.55%; to `COCCNC(=O)NC1(c2ccccc2F)CC1`, -0.421%. With `COCCC(=O)N1CCc2cc(Cl)cc(Cl)c2C1`, the cytotoxicity at 10 µM is -13.1%.

Consider `COC(=O)CCNC(=O)c1ccoc1CN1c2ccccc2CC1C` (stereo not given), for which the cytotoxicity at 10 µM is -9.23%. Next, `Cc1n[nH]c(C)c1CC(=O)N1CCN(C)C2(CCNC(=O)CC2)C1` (stereo not given): 2.65%.

Turning to `Cc1nn(C)c2nc(NCCN3CCCC(C(N)=O)C3)sc12` (stereo not given), the cytotoxicity at 10 µM is 0.739%. Next, `Cc1cc(C)n2ncc(CN3CCC(Cn4cc(CO)nn4)CC3)c2n1`: 7.85%. `CN(CCc1ccccn1)C(=O)C1Cc2ccccc2CN1C` (stereo not given): the cytotoxicity at 10 µM stood at 1.47%. Next, `Cc1ccsc1-c1nccn1CCS(=O)(=O)N1CCCC1`: -3.67%; `CCC[C@@H]1CN(C(=O)c2cc3ccccc3s2)C[C@H]1NS(C)(=O)=O`: -9.53%. In the case of `Cc1ccc(-c2c(-c3ccccc3)ncn2CCCN2CCOCC2)o1`, the cytotoxicity at 10 µM came out at 6.23%. Take `C[C@@H]1CN(Cc2ccncc2)C[C@]1(C)O`: the cytotoxicity at 10 µM was 1.6%. Regarding `N#Cc1cccc(S(=O)(=O)N2CCCCC2CCN2CCCC2=O)c1` (stereo not given), the cytotoxicity at 10 µM was -16.9%. To `O=C(Nc1ccc(CCN2CCC(O)CC2)cc1)C1CCCOC1` (stereo not given) belongs -4.81%; to `CCc1csc(C2CCCN(C(=O)C3=NN(CC)C(=O)CC3)C2)n1` (stereo not given), -6.26%; to `Cc1noc(C)c1C(=O)NCC(O)c1ccc(F)cc1F` (stereo not given), -3.56%. Next, `COc1ccc(C(O)CNC(=O)NCc2csc(C)n2)cc1` (stereo not given): -6.12%. Regarding `NC(=O)COc1cccc(C(=O)N2CCCC(n3cccn3)C2)c1` (stereo not given), the cytotoxicity at 10 µM was -4.86%. To `Cc1nc(C)c(CC(=O)Nc2nnc(C)s2)c(=O)[nH]1` belongs -2.17%; to `Cn1cc(Cl)cc1C(=O)N1CCCN(Cc2cccs2)CC1`, -5.82%; to `CN(Cc1nc(-c2ccco2)no1)C1CCCN(c2cccnn2)C1` (stereo not given), -7.72%. To `Fc1cccc(-c2nc(CN3CCCCC3Cn3cncn3)co2)c1` (stereo not given) belongs -12.8%; to `CCS(=O)(=O)c1ccccc1C(=O)NCc1ccnc(N(C)C)c1`, -3.92%; to `O=C(O)c1cc(NS(=O)(=O)c2ccc(Cl)s2)ccc1N1CCOCC1`, -4.05%.

Values taken from ChEMBL document CHEMBL4513216, “Probing the Open Global Health Chemical Diversity Library for Multistage-Active Starting Points for Next-Generation Antimalarials” (ACS Infect Dis, 2020).
